JMJD2C inh: blocks human GASC-1 demethylase activity; inhibition, % at 2.35 µM; GST-JMJD2C(1-420) H3K9me3 demethylation, DELFIA europium; hit rate 0.069% among 330,000;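 active = more than half of a compound's replicate wells show inhibition beyond 50%, single wells judged on their own value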;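 also: signal counts dimethyl H3K9 product captured on neutravidin plate; 0% = median of DMSO wells and 100% = 0.3 times that DMSO median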
NR2E3 ag-1: activates human photoreceptor nuclear receptor NR2E3; Q9Y5X4; inhibition of corepressor binding, % at 4.78 µM; GST-NR2E3/biotin-RetCOR TR-FRET, 1536-well; hit rate 0.12% among 320,000;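 active = percent inhibition above the cutoff of mean plus 3 SD of all tested compounds, set per screening campaign, cut at about 20% in these data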;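 also: 0% = DMSO wells and 100% = biotin wells as full block of FRET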
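Format: 1536-well format; test system: GST-NR2E3 and biotin-RetCOR proteins; read-out basis: percent inhibition of TR-FRET ratio; timing: 5 h incubation at 4 °C; detection: time-resolved FRET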
DAX1 inh-1: NR0B1 (DAX1) inhibition; HEK293 Gal4-DAX1 luciferase reporter, luminescence; hit rate 0.99% among 340,000; inhibition, % at 6.75 µM; P51843;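 active = inhibition above the mean over all tested compounds plus 3 SD, cut at about 4.2% in these data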;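 also: 0% = DAX1-transfected cells with DMSO and 100% = empty-vector control cells with DMSO; inhibition shows as a rise in luminescence from relieved DAX1 repression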
Target sequence (P51843 207-470 limits assumed): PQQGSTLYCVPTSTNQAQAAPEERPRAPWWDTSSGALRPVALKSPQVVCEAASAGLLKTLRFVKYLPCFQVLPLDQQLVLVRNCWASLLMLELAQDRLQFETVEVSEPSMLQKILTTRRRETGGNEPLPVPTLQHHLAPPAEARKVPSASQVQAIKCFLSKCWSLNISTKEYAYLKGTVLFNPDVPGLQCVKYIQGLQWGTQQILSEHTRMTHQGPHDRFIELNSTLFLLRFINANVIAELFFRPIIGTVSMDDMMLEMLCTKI
SMARCA2 activ: activators of SMARCA2 function; MG213 cells, MMTV-luciferase reporter, dexamethasone, overnight; activation, % at 9.1 µM; hit rate 1% among 370,000; in the data active = activation above about 7.8%;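 also: 0% = vehicle wells and 100% = reference activator wells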
NR2E3 ag-2: activates human NR2E3 receptor | Q9Y5X4 | CHO-S Gal4-NCOR/VP16-NR2E3 two-hybrid, luciferase | hit rate 0.35% among 360,000 | inhibition of corepressor binding, % at 3.98 µM;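 active = inhibition above the mean of all tested compounds plus 3 SD, cut at about 70% in these data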;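 also: 0% = DMSO with NR2E3 transfected cells and 100% = cells lacking NR2E3 construct; higher means lower luciferase signal from less NR2E3 corepressor binding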
DAX1 inh-2: blocks DAX1 repression of SF-1 activated StAR promoter; hit rate 1.1% among 370,000; AID 652010; inhibition, % at 6.8 µM; HEK293T StAR-luciferase reporter, SF-1/DAX-1 repression relief;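 active = inhibition above the mean over all tested compounds plus 3 SD, cut at about 3.6% in these data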;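 also: 0% = DAX-1 cells with DMSO and 100% = cells lacking DAX-1 with DMSO; higher inhibition means more luminescence from relief of DAX-1 repression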
DAX1 inh confirm: confirmation of human DAX1 (NR0B1) inhibitors; shares compounds with DAX1 inh-2; HEK293T StAR-promoter luciferase reporter, SF-1/DAX-1 repression; inhibition, % at 6.8 µM; hit rate 87% among 2,400;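 active = inhibition above the average of every tested compound plus 3 SD, cut at about 3.8% in these data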;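 also: 0% = DAX-1 cells with DMSO and 100% = no DAX-1 control cells with DMSO; active compounds raise luminescence by relieving repression of the StAR reporter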
Target sequence (P51843 whole entry, looked up): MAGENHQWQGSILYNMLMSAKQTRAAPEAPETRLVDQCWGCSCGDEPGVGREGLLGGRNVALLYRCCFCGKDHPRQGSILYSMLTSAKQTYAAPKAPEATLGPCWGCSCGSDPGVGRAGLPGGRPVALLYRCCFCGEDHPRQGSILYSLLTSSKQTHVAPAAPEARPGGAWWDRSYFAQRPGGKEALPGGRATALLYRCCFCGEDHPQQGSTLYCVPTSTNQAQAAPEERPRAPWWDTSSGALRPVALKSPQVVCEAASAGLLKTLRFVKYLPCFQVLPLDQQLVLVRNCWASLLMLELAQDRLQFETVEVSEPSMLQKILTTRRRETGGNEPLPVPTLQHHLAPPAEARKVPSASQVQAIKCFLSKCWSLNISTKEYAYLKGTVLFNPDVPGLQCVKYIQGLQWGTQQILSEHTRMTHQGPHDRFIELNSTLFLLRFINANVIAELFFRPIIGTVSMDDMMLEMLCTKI
SF1 mutant ctr: nonselective inhibitor or artifact in SF-1 mutant DAX1 counter-screen | shares compounds with DAX1 inh-2 | HEK293 StAR-luciferase, SF-1 AF2 mutant, luminescence | inhibition, % at 6.8 µM | hit rate 78% among 2,400 | AID 652136;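 active = inhibition above the mean of all tested compounds plus 3 SD, cut at about 3% in these data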;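 also: 0% = DAX-1 transfected cells with DMSO and 100% = cells without DAX-1 with DMSO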
Numbers without * were called inactive; nt = no result given. Hits are enriched below; roughly 3.2% of the tested compounds scored in any of these assays.

SMILES	JMJD2C inh	NR2E3 ag-1	DAX1 inh-1	SMARCA2 activ	NR2E3 ag-2	DAX1 inh-2	DAX1 inh confirm	SF1 mutant ctr
COc1ccc(/C=N/Nc2ncccc2[N+](=O)[O-])c(OC)c1	3.1	-0.8	-3.8	4.2	-21.9	5.0*	15.4*	8.9*
COc1ccc(CNC[C@H]2O[C@@H](n3ccc(=O)[nH]c3=O)[C@H](O)[C@@H]2O)cc1OC	nt	nt	0.1	1.4	-8.9	-0.8	nt	nt
COc1ccc(S[C@]2(C(=O)N(C)C)CC(=O)N[C@@H]2c2ccc(OC)cc2)cc1	nt	nt	nt	-1.8	nt	-0.2	nt	nt
Cc1cc(NC(=O)c2nn(C)c(C)c2Br)no1	-2.1	-1.7	0.4	4.3	-74.1	4.6*	4.6*	5.2*
O=C1C(=O)N(Cc2cccnc2)C(c2cccc([N+](=O)[O-])c2)/C1=C(/O)c1ccc2c(c1)OCO2 (stereo not given)	-0.5	10.8	0.6	-3.6	9.8	1.1	nt	nt
COC(=O)C1CN(Cc2cn(Cc3ccc(Cl)cc3)nn2)CCS(=O)(=O)N1Cc1ccc(C)cc1 (stereo not given)	nt	nt	nt	-0.3	nt	-1.6	nt	nt
Cc1ccc2cc(C#N)c(SCC(=O)NCC3CCCO3)nc2c1 (stereo not given)	-19.4	1.1	-0.2	0.8	-27.0	0.0	nt	nt
COC(=O)[C@]12C[C@H](CC(=O)N3CCCCC3)C(=O)N(Cc3ccc(Cl)cc3Cl)C1=C[C@H](COCc1ccccc1)O[C@@H]2C	nt	nt	nt	-3.1	nt	-1.6	nt	nt
CC(=O)N(c1ccccc1)c1nnc(-c2cnc(C)cn2)s1	2.1	-2.9	2.5	3.1	-96.5	8.4*	9.5*	9.2*
O=C(NCCOc1ccccc1)c1ccccc1NC(=O)C1CCCO1 (stereo not given)	-5.3	-2.5	1.2	6.0	-77.5	5.6*	8.3*	7.3*
COc1ccccc1NC(CC(=O)c1ccccc1)C(=O)OCC(=O)c1ccc(Br)cc1 (stereo not given)	8.2	-2.3	0.4	1.4	-148.8	7.8*	8.9*	-0.7
c1ccc(OCCSc2nnnn2C2CCCCC2)cc1	0.9	1.4	1.6	6.5	-105.6	4.5*	11.3*	8.3*
CCN1CCN(Cc2nc3ccc([N+](=O)[O-])cc3c(=O)n2-c2ccc(OC)cc2OC)CC1	-3.8	-0.7	0.2	2.2	-22.6	-0.6	nt	nt
Cc1cc(NC(=O)COC(=O)COc2ccc(C(=O)c3ccccc3)cc2)no1	-10.3	-0.6	-0.2	-0.5	-18.0	0.4	nt	nt
CN1C(=O)c2cc(NC(=O)c3ccccc3)ccc2OC[C@H]2O[C@@H](CC(=O)NCC3CC3)CC[C@@H]21	nt	nt	nt	-0.7	nt	0.3	nt	nt
O=C1C(=Cc2ccc(F)cc2)CCc2ccccc21	nt	nt	nt	2.8	-27.9	9.5*	7.4*	3.3*
COc1ccc(OC)c(N(CC(=O)N2CCC(C)CC2)S(=O)(=O)c2ccc(OC)c(OC)c2)c1	-1.3	1.0	-1.9	-2.4	-16.1	-0.4	nt	nt
COC(=O)[C@]12C[C@H](CC(=O)N3CCSCC3)C(=O)N(Cc3ccccc3)C1=C[C@H](COCc1ccccc1)O[C@@H]2C	nt	nt	nt	-4.9	nt	-1.0	nt	nt
O=C(NCCc1ccc(F)cc1)NC12CC3CC(CC(C3)C1)C2	14.8	3.9	0.8	3.0	-201.5	8.3*	10.4*	7.6*
CCOC(=O)c1c(C)[nH]c(C(=O)COC(=O)C2CC2)c1C	nt	nt	-0.3	6.9	-81.0	5.2*	3.3	0.1
O=C(NC(=O)c1ccccc1)Nc1ccc(Cl)cn1	2.6	0.0	1.0	3.6	-99.8	7.9*	14.2*	7.3*
CCCC(=O)NC1CCCc2c1cnn2-c1ccc(C)c(C)c1 (stereo not given)	1.9	-1.7	-0.7	-1.3	-55.8	0.7	nt	nt
S=c1nc(-c2ccccc2)oc2c1CCCC2	0.8	0.3	2.2	-2.5	-81.9	1.5	nt	nt
Cc1ccc(N(CC(=O)NC(C)(C)C)C(=O)CCC(=O)Nc2nccs2)c(C)c1	-3.5	nt	1.4	3.8	-36.7	0.2	nt	nt
Cc1ccc(Cc2cnc(NC(=O)c3ccco3)s2)cc1	10.9	1.4	-0.3	2.4	-157.9	6.6*	16.0*	5.2*
SMILES	JMJD2C inh	NR2E3 ag-1	DAX1 inh-1	SMARCA2 activ	NR2E3 ag-2	DAX1 inh-2	DAX1 inh confirm	SF1 mutant ctr
COc1ccc(C=C2CCc3ccccc3C2=O)cc1	nt	nt	nt	2.0	-54.6	6.6*	7.2*	-5.8
O=C(Nc1cccc([N+](=O)[O-])c1)NC1CCCCCCC1	13.4	nt	1.4	-0.9	-101.7	5.5*	4.6*	4.3*
CC(C)(C)C(=O)NC1CCCCN(Cc2cccc(C(F)(F)F)c2)C1=O (stereo not given)	nt	nt	nt	-3.0	nt	-3.2	nt	nt
Cc1cccc(NC(=O)COC(=O)C2C3CC4OC(=O)C2C4C3)c1C (stereo not given)	13.8	0.1	2.3	-2.9	6.2	0.4	nt	nt
O=C(/C=C/NNC(=O)c1ccccc1)c1ccccc1	-2.4	1.8	0.2	5.8	-21.4	0.8	nt	nt
O=C(NOCc1ccccc1)c1ccc(Cl)cc1	-9.9	0.2	0.4	0.5	-103.7	8.6*	10.9*	6.2*
Cc1n[nH]c(C)c1NC(=O)CN1CCN(S(=O)(=O)c2ccc(C(F)(F)F)cc2)CC1	nt	nt	-0.6	-1.7	8.2	4.6*	0.5	5.2*
O=C(NCC1COCCO1)C1CCN(S(=O)(=O)c2cccs2)CC1 (stereo not given)	nt	nt	nt	-2.2	nt	-0.3	nt	nt
COc1cc(NC2c3ccccc3C(=O)N2c2ccc(C)cn2)cc(OC)c1OC (stereo not given)	-2.4	-0.3	3.8	-0.2	-89.6	6.1*	3.1	3.1*
CCOC(=O)c1c(C)[nH]c(N=Nc2cccc(C)c2)c1C	-8.3	0.3	2.2	-0.6	-136.0	4.6*	8.8*	3.9*
CCCOc1ccc(-c2cn3ccccc3n2)cc1[N+](=O)[O-]	0.4	1.1	-0.3	5.9	-85.9	2.3	nt	nt
CC(C)(C)c1ccc(C(=O)Nc2nnc(SCC(=O)NCC3CCCO3)s2)cc1 (stereo not given)	7.6	-0.3	-0.9	4.2	5.5	11.3*	8.9*	6.1*
N/C(=N\OC(=O)c1ccoc1)c1ccc(Br)cc1	1.0	2.5	2.2	7.8*	-151.1	9.5*	10.8*	6.9*
Cc1ccc(NC(=S)N/N=C2\CC3CC=CC23)c(C)c1 (stereo not given)	7.0	-2.7	-0.9	-2.8	4.5	-0.5	nt	nt
C[C@@H]1COc2cc(N3CCCC3)ccc2S(=O)(=O)N1C	nt	nt	nt	-1.1	nt	-0.3	nt	nt
c1ccc2sc(-n3cc(C4CCCCC4)nn3)nc2c1	nt	nt	nt	6.1	-145.1	9.2*	15.4*	8.7*
CCOC(=O)CNc1c(-c2ccccc2)nc2ccc(Cl)cn12	2.0	1.1	2.7	6.4	-99.7	1.9	nt	nt
CCC(C(=O)Nc1ccccc1N1CCCC1)c1cccc(C)c1 (stereo not given)	nt	nt	nt	-3.2	nt	-0.8	nt	nt
CCOc1ncnc2c1sc1nc(C)cc(C)c12	0.0	-2.5	-1.9	-5.0	11.0	0.3	nt	nt
COCC(=O)Nc1ccc(OCc2ccccc2)cc1	-1.8	-1.2	1.1	1.7	-73.6	0.7	nt	nt
O=C(c1cc(-c2ccc(Cl)cc2)nc2ccccc12)N1CCN(c2ncccn2)CC1	nt	nt	nt	-0.4	nt	0.4	nt	nt
CCOc1cc(-c2nnc(-c3ccco3)o2)cc(OCC)c1OCC	26.4	2.0	-0.2	-1.2	-21.1	-1.6	nt	nt
